Laboratory results published in PubChem BioAssay AID504417 (Johns Hopkins Ion Channel Center, 2011).
Activity calls are given as the source filed them.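 How the source made its calls: active means potentiation or inhibition of the KCNQ1 potassium channel at any tested concentration, with a dose response curve obtained; inactive means no effect at any concentration, or no dose response.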

Molecular target: Potassium voltage-gated channel subfamily KQT member 1 (Homo sapiens) (UniProt P51787)
Assay: KCNQ1 thallium flux concentration-response – KCNQ1-expressing cells, selectivity assay for KCNQ2 activator project, dose response (AID 504417)
Conditions: FluxOR thallium flux fluorescence; series mostly up to 30 µM
How it was run: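 Probe or stimulus: potassium sulfate plus thallium sulfate stimulus, 12.5 mM each in 5x stock / System: CHO cells expressing the KCNQ1 potassium channel / Detection: kinetic FluxOR thallium-flux fluorescence, 10 s baseline plus 110 s post-stimulus / Times: FluxOR dye loading 90 min, compound exposure 20 min, room temperature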

Chain of Potassium voltage-gated channel subfamily KQT member 1 (Homo sapiens) (P51787 whole entry, looked up): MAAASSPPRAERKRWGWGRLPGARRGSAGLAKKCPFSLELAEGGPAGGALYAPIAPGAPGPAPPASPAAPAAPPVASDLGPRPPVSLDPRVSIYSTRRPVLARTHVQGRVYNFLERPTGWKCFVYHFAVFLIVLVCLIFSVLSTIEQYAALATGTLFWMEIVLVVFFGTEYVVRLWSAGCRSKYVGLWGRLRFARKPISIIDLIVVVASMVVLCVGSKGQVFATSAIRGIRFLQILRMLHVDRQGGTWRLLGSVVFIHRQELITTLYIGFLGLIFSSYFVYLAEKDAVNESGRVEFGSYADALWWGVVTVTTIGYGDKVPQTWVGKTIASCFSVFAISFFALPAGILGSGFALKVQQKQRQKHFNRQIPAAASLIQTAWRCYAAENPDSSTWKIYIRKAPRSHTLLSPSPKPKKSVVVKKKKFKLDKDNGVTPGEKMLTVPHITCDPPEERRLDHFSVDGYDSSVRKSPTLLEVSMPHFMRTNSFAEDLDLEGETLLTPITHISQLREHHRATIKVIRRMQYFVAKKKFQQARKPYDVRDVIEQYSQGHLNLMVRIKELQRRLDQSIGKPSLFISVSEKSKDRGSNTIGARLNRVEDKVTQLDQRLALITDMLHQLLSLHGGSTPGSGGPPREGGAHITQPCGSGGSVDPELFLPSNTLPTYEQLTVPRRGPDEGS

| SMILES | outcome |
| --- | --- |
| Cc1cc(C)c(NC(=O)C2CC3CCC2C3)c(C)c1 (stereo not given) | inactive |
| Cc1cc(C)c(NC(=O)CC(C)(C)C)c(Cl)c1 | inactive |
| Cc1ccc(C)c(NC(=O)C2CC3CCC2C3)c1 (stereo not given) | inactive |
| CCCCC(=O)Nc1c(C)cc(C)cc1Cl | inactive |
| Cc1cccc(C)c1NC(=O)C1CC2CCC1C2 (stereo not given) | inactive |
